The values that follow come from ChEMBL document CHEMBL5230149, “Discovery of novel ketoxime ether derivatives with potent FXR agonistic activity, oral effectiveness and high liver/blood ratio” (Bioorg Med Chem, 2021).

A short description of data set [1]: Plasma concentration in ICR mouse at 15 mg/kg, po measured after 1.5 hrs by LC-MS/MS analysis. It is filed as ADME, organism-based. A digest of the protocol: (§1)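 Overnight-fasted male ICR mice (n = 3 per time point) received single oral 15 mg/kg and were refed 2 h later. Blood and liver were taken at 1.5, 4 and 8 h. Serum (10 µL) was precipitated with 100 µL methanol/acetonitrile (1:1). Liver was homogenized in ten times its weight of the same solvent. Supernatants were diluted 1:1 in ACN/H₂O and analyzed by LC-MS/MS. The ratio is liver conc (ng/g) over plasma conc (ng/mL).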

Data set [2] in a line: Plasma concentration in ICR mouse at 15 mg/kg, po measured after 4 hrs by LC-MS/MS analysis. It is filed as ADME, organism-based. The method in brief: as §1
The target of data set [3] is T1, Bile acid receptor (Mus musculus) (UniProt Q60641).
T1 sequence (whole entry): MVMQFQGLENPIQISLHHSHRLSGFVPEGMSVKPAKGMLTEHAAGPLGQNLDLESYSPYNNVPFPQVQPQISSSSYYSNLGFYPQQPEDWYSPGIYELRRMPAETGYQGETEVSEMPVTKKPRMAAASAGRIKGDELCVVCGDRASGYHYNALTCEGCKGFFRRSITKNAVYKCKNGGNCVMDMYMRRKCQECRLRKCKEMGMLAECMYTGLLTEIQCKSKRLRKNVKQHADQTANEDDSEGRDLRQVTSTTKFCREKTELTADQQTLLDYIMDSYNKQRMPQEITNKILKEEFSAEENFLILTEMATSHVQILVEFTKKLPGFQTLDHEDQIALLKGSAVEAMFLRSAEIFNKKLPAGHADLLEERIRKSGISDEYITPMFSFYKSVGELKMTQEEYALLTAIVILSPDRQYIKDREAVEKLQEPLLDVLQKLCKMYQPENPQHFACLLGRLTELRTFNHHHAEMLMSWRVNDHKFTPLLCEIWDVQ
Put plainly: Agonist activity at FXR in C57BL/6J mouse hepatocytes assessed as upregulation of SHP mRNA expression incubated for 24 hrs by qRT-PCR analysis. It is filed as cell-based. The conditions noted are these: Hepatocyte, filed as agonist, dose 0.4-10 µM. A digest of the protocol: (§2)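 Hepatocytes isolated from overnight-fasted male C57BL/6J mice (8–12 weeks), allowed 4 h to adhere, then given vehicle (0.5% DMSO) or compound at 0.4, 2 and 10 μM for 24 h. TRIzol RNA extraction, then qRT-PCR with GAPDH normalization by ΔΔCt. Values are expressed as fold over vehicle (mean ± S.E.M, n = 3).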

Data set [4] has as its target T2, TGR5 (G-protein coupled bile acid receptor 1) (Homo sapiens, UniProt Q8TDU6).
T2 sequence (Q8TDU6 whole entry): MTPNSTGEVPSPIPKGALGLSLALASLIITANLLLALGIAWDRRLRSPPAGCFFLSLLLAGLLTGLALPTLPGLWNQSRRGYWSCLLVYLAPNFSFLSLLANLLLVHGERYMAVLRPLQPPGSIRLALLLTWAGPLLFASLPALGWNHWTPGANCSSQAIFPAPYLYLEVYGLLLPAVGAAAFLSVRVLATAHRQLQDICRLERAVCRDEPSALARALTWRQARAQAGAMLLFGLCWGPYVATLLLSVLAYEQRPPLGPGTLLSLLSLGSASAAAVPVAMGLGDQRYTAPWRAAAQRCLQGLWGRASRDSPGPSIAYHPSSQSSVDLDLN
Put plainly: Agonist activity at human TGR5 expressed in HEK293 cells co-transfected with CRE-Luc reporter plasmid assessed as receptor transactivation incubated for 5.5 hrs by luciferase reporter gene assay relative to OCA. It is filed as cell-based. As to conditions: read-out: Efficacy.

Data set [5] concerns the target T1, Bile acid receptor (Mus musculus). Put plainly: Agonist activity at FXR in C57BL/6J mouse hepatocytes assessed as upregulation of BSEP mRNA expression at 0.4 to 10 uM incubated for 24 hrs by qRT-PCR analysis. It is filed as cell-based. As to conditions: Hepatocyte, filed as agonist, dose 0.4-10 µM. The method in brief:
as §2
Background: Real-time PCR tracks product formation cycle by cycle.

The target in data set [6] is T3, G-protein coupled bile acid receptor 1 (Homo sapiens, UniProt Q8TDU6).
T3 sequence (Q8TDU6 whole entry): T2 sequence (Q8TDU6 whole entry)
The experiment in a line: Agonist activity at human TGR5 expressed in HEK293 cells co-transfected with CRE-Luc reporter plasmid assessed as receptor transactivation incubated for 5.5 hrs by luciferase reporter gene assay. It is filed as cell-based.

The nature of data set [7]: Drug uptake in ICR mouse liver at 15 mg/kg, po measured after 1.5 hrs by LC-MS/MS analysis. It is filed as ADME, organism-based. As to conditions: read-out: Drug uptake. The method in brief:
as §1

The nature of data set [8]: Drug uptake in ICR mouse liver at 15 mg/kg, po measured after 4 hrs by LC-MS/MS analysis. It is filed as ADME, organism-based. The conditions noted are these: read-out: Drug uptake. A digest of the protocol:
as §1

The target in data set [9] is T1, Bile acid receptor (Mus musculus). The experiment in a line: In vivo agonist activity at FXR in C57BL/6J mouse assessed as downregulation of CYP8B1 mRNA expression in liver at 10 mg/kg, po measured after 6 hrs by qRT-PCR analysis. It is filed as functional, organism-based. A digest of the protocol: (§3)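 Male C57BL/6J mice (7–8 weeks) were fasted 3 h, then dosed orally once in 0.25% CMC-Na (wt/vol) vehicle. Sacrificed 6 h post-dose; liver snap-frozen at -80 °C. TRIzol RNA extraction and qRT-PCR with GAPDH normalization (ΔΔCt). Results are fold over vehicle group (mean ± S.E.M, n = 6).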

For data set [10] the target is unchanged. The experiment in a line: In vivo agonist activity at FXR in C57BL/6J mouse assessed as downregulation of CYP7A1 mRNA expression in liver at 10 mg/kg, po measured after 6 hrs by qRT-PCR analysis. It is filed as functional, organism-based. The method in brief:
as §3

The nature of data set [11]: Plasma concentration in ICR mouse at 15 mg/kg, po measured after 8 hrs by LC-MS/MS analysis. It is filed as ADME, organism-based. A digest of the protocol:
as §1

A short description of data set [12]: Drug uptake in ICR mouse liver at 15 mg/kg, po measured after 8 hrs by LC-MS/MS analysis. It is filed as ADME, organism-based. As to conditions: read-out: Drug uptake. The method in brief: as §1
Another data set addresses T4, Bile acid receptor (Homo sapiens, UniProt Q96RI1).
T4 sequence (Q96RI1 whole entry): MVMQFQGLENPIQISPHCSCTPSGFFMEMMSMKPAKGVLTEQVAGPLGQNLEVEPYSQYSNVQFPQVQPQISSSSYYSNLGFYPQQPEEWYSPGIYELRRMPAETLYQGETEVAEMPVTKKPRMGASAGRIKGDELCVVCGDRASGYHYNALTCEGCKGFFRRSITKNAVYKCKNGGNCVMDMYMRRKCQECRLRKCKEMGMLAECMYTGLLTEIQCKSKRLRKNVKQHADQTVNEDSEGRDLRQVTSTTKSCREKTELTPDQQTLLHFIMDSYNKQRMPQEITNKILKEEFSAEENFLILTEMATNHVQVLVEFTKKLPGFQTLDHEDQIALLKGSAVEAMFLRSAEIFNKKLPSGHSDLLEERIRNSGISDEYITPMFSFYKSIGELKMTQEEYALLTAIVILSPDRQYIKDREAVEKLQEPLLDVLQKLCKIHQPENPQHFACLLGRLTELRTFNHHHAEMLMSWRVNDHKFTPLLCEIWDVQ
Put plainly: Agonist activity at human FXR expressed in human Huh-7 cells co-transfected with FXRE-Luc reporter plasmid assessed as receptor transactivation incubated for 16 hrs by luciferase reporter gene assay. It is filed as cell-based.

Data set [13] addresses T1, Bile acid receptor (Mus musculus). Put plainly: In vivo agonist activity at FXR in C57BL/6J mouse assessed as downregulation of CYP7A1 mRNA expression in liver at 30 mg/kg, po measured after 6 hrs by qRT-PCR analysis. It is filed as functional, organism-based. The method in brief:
(§4)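 Male C57BL/6J mice (7–8 weeks) fasted 3 h, then given a single oral dose; vehicle 0.25% CMC-Na (wt/vol). Killed 6 h post-dose; liver snap-frozen, stored at -80 °C. TRIzol RNA extraction, qRT-PCR, normalised to GAPDH by ΔΔCt. Values given as fold of vehicle group, mean ± SEM, n = 6.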

The target is the same in data set [14]. The experiment in a line: In vivo agonist activity at FXR in C57BL/6J mouse assessed as downregulation of CYP8B1 mRNA expression in liver at 30 mg/kg, po measured after 6 hrs by qRT-PCR analysis. It is filed as functional, organism-based. The method in brief: as §4

SMILES strings stand for the structures. Calls of active or inactive are those of the source. No cut-off for these calls is given here. Some results are limits rather than exact numbers.

The EC50 is the concentration giving half of the maximal effect.

In the case of `C/C(=N\OCc1cc(C(=O)O)ccc1C#N)c1ccc(OCc2c(-c3ccccc3OC(F)(F)F)noc2C2CC2)cc1Cl`, the concentration at 1.5 h turned out to be 56.7 ng/mL in data set [1] and 4340 ng/g in data set [7]. For the same compound, the concentration at 4 h in data set [2] is 45.2 ng/mL; in data set [8] it was 3580 ng/g. Also, the Activity entry in [3] was “Dose-Dependent Effect”. For the same compound, the Emax at 5.5 h in data set [4] was found to be 0.6%. Also, the result in data set [5], in data set [9] and in data set [10] was Active. In addition, in data set [6], the EC50 is above 100 µM. Further, the concentration at 8 h turned out to be 8.4 ng/mL in data set [11] and 941 ng/g in [12].

Consider `C/C(=N\OCc1cncc(C(=O)O)c1)c1ccc(OCc2c(-c3ccccc3OC(F)(F)F)noc2C2CC2)c(C)c1`, for which the EC50 at Bile acid receptor worked out at 1830 nM. On the same count and under the same terms, the figure for `C/C(=N\OCc1cccc(C(=O)O)c1)c1ccc(OCc2c(-c3c(Cl)cccc3Cl)noc2C2CC2)cc1Br` is 37.2 nM. `CC[C@H]1[C@@H](O)[C@@H]2[C@H](CC[C@]3(C)[C@@H]([C@H](C)CCC(=O)O)CC[C@@H]23)[C@@]2(C)CC[C@@H](O)C[C@@H]12`: the outcome in [13], in data set [14] and in data set [5] was Active. Besides, in data set [3], the Activity result is “Dose-Dependent Effect”. With `C/C(=N\OCc1cccc(C(=O)O)c1)c1ccc(OCc2c(-c3ccccc3OC(F)(F)F)noc2C2CC2)cc1Cl`, the 50% effective concentration (EC50) on Bile acid receptor was determined as 108 nM. In the case of `C/C(=N\OCc1ccc(C(=O)O)o1)c1ccc(OCc2c(-c3c(Cl)cccc3Cl)noc2C2CC2)cn1`, the EC50 on Bile acid receptor came out at 1390 nM. For `C/C(=N\OCc1cccc(C(=O)O)c1)c1ccc(OCc2c(-c3c(Cl)cccc3Cl)noc2C2CC2)cn1`, the EC50 at Bile acid receptor stood at 234 nM. Regarding `C/C(=N\OCc1cncc(C(=O)O)c1)c1ccc(OCc2c(-c3ccccc3OC(F)(F)F)noc2C2CC2)c(F)c1`, the EC50 on Bile acid receptor is 728 nM. In the case of `C/C(=N\OCc1cc(C)cc(C(=O)O)c1)c1ccc(OCc2c(-c3ccccc3OC(F)(F)F)noc2C2CC2)c(C)c1`, on Bile acid receptor, the EC50 is 523 nM. Still for that read-out and setting: the figure for `C/C(=N\OCc1cncc(C(=O)O)c1)c1ccc(OCc2c(-c3ccccc3OC(F)(F)F)noc2C2CC2)cc1Cl` is 54.8 nM; for `C/C(=N\OCc1cccc(C(=O)O)c1)c1ccc(OCc2c(-c3c(Cl)cccc3Cl)noc2C2CC2)cc1Cl` it is 47.4 nM; for `C/C(=N\OCc1cc(C)cc(C(=O)O)c1)c1ccc(OCc2c(-c3ccccc3OC(F)(F)F)noc2C2CC2)c(F)c1` it is 1340 nM.

For the compound `C/C(=N\OCc1cccc(C(=O)O)c1)c1ccc(OCc2c(-c3c(Cl)cccc3Cl)noc2C2CC2)c(Cl)c1`, the EC50 at Bile acid receptor worked out at 259 nM.

For `COc1cc(/C(C)=N/OCc2cc(C)cc(C(=O)O)c2)ccc1OCc1c(-c2ccccc2OC(F)(F)F)noc1C1CC1`, at Bile acid receptor, the EC50 was above 1850 nM. Regarding `C/C(=N\OCc1cc(C(=O)O)ccc1C#N)c1ccc(OCc2c(-c3ccccc3OC(F)(F)F)noc2C2CC2)c(C)c1`, the EC50 at Bile acid receptor was 440 nM. Take `C/C(=N\OCc1cncc(C(=O)O)c1)c1ccc(OCc2c(-c3c(Cl)cccc3Cl)noc2C2CC2)cc1Cl`: at Bile acid receptor, the EC50 came to 65 nM. Regarding `C/C(=N\OCc1ccccc1C(=O)O)c1ccc(OCc2c(-c3c(Cl)cccc3Cl)noc2C2CC2)cc1Cl`, the EC50 on Bile acid receptor came out at 75.4 nM. As for `C/C(=N\OCc1cc(C)cc(C(=O)O)c1)c1ccc(OCc2c(-c3ccccc3OC(F)(F)F)noc2C2CC2)cc1Cl`, the EC50 on Bile acid receptor came out at 158 nM.

For `C/C(=N\OCc1cc(C(=O)O)ccc1C#N)c1ccc(OCc2c(-c3ccccc3OC(F)(F)F)noc2C2CC2)c(F)c1`, the EC50 at Bile acid receptor worked out at 347 nM. On to `C/C(=N\OCc1ccc(C(=O)O)o1)c1ccc(OCc2c(-c3c(Cl)cccc3Cl)noc2C2CC2)cc1Cl`, for which, at Bile acid receptor, the EC50 is 49.7 nM. Same read-out and setting: next, `C/C(=N\OCc1ccc(C(=O)O)cc1)c1ccc(OCc2c(-c3c(Cl)cccc3Cl)noc2C2CC2)cc1Cl`: 134 nM.
